# Experimental data as given in paper PMC4714695 (Cancer Science, 2015).
# Entries after “also recorded” stand apart in the source; their conditions may differ. Read-outs that look alike come from different tables or passages of the source.
# What was measured:
# PLK3 = conditions: compared with PLK1; cited from earlier work
# PLK1 = conditions: cited from earlier work
# [1] = system: Japanese patients with acute myeloid leukemia; experiment: Phase I 3 + 3 dose escalation: dose-limiting toxicities and MTD; assay type: in vivo, human
# Procedure, shortened: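 Open-label 3 + 3 escalation at 350, 400 and 450 mg (highest planned level), by 2-h IV infusion on days 1 and 15 of 28-day cycles; patients hospitalized in cycle 1. DLT: treatment-related CTCAE grade ≥3 non-hematologic AE in cycle 1. Exceptions: untreated nausea/vomiting, treatable grade 3 diarrhea, grade 3 febrile neutropenia or infection, lab abnormalities resolving within 5 days, grade 3 tumor lysis syndrome.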
# [2] = system: Japanese patients with acute myeloid leukemia; experiment: Adverse events graded by CTCAE version 3.0; assay type: in vivo, human; conditions: for Blood creatinine increased, all grades, patients / Decreased appetite, all grades, patients / Decreased appetite, grade 3, patients / Epistaxis, all grades, patients / Fatigue, all grades, patients / Febrile neutropenia, all grades, patients / Febrile neutropenia, grade 3, patients / Hyperuricemia, all grades, patients / Hypoalbuminemia, all grades, patients / Hypokalemia, all grades, patients / Hypokalemia, grade 3, patients / Infection, all grades, patients / Infection, grade 3, patients / Nausea, all grades, patients / Neutropenia, all grades, patients / Neutropenia, grade 4, patients / Pyrexia, all grades, patients / Sepsis, all grades, patients / Sepsis, grade 3, patients / Stomatitis, all grades, patients / Vomiting, all grades, patients / Rash, all grades, patients / Hypokalemia, grade 4, patients: irrespective of relationship
# Procedure, shortened: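 Adults with relapsed/refractory or untreated AML unfit for standard induction, ECOG ≤2. Test compound given as a 2-h IV drip infusion on days 1 and 15 of 28-day cycles, at 350, 400 or 450 mg per administration. AEs from all cycles graded by CTCAE v3.0 and tabulated per dose cohort by MedDRA system organ class, preferred term and grade, with drug causality assigned. Safety cut-off 6 June 2014.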
# [3] = system: White patients with relapsed or refractory AML; conditions: cited from earlier work
# [4] = system: Japanese patients with acute myeloid leukemia; experiment: Electrocardiogram QTcF assessment; assay type: in vivo, human
# Plasma pharmacokinetics = assay type: in vivo, human
# [5] = 450 mg, day 29 (cycle 2, day 1)
# [6] = all cohorts (N = 19), all grades
# [7] = all cohorts (N = 19), all treatment cycles
# [8] = human, plasma, intravenous, 350 mg
# [9] = human, plasma, intravenous, 400 mg
# [10] = human, plasma, intravenous, 450 mg
compound,measurement,setting,value
CC[C@@H]1C(=O)N(C)c2cnc(Nc3ccc(C(=O)N[C@H]4CC[C@H](N5CCN(CC6CC6)CC5)CC4)cc3OC)nc2N1C(C)C [Volasertib],Inhibition of PLK3,PLK3,to a lesser extent
same,Inhibition of PLK1,PLK1,selectively inhibit
same,DLT in cycle 1,[1]; 350 mg cohort,No DLT were reported
same,DLT in cycle 1,[1]; 400 mg cohort,No DLT were reported
same,Patients with DLT in cycle 1,"[1]; 450 mg cohort 3, 6 evaluable patients",1
same,DLT observed (type),"[1]; 450 mg cohort 3, cycle 1",grade 4 abnormal liver function test; also recorded: reversible grade 4 liver function test abnormality
same,Day on which the patient was considered recovered from the DLT,"[1]; 450 mg, reduced to 400 mg in cycle 2",38 days
same,Total bilirubin in the patient with DLT,"[1]; 450 mg, day 9 of cycle 1, reference 0.3–1.2 mg/dL",1.1 mg/dL
same,ALT in the patient with DLT,"[1]; 450 mg, day 9 of cycle 1, reference 6–30 IU/L",116 IU/L
same,AST in the patient with DLT,"[1]; 450 mg, day 9 of cycle 1, reference 13–33 IU/L",131 IU/L
same,ALT in the patient with DLT,"[1]; 450 mg, day 11 of cycle 1",711 IU/L
same,AST in the patient with DLT,"[1]; 450 mg, day 11 of cycle 1",764 IU/L
same,Total bilirubin in the patient with DLT,"[1]; 450 mg, day 11 of cycle 1",2.6 mg/dL
same,ALT in the patient with DLT,"[1]; 450 mg, day 16",450 IU/L
same,AST in the patient with DLT,"[1]; 450 mg, day 16",156 IU/L
same,Total bilirubin in the patient with DLT,"[1]; 450 mg, day 16",3.8 mg/dL
same,ALT in the patient with DLT,[1]; [5],38 IU/L
same,AST in the patient with DLT,[1]; [5],15 IU/L
same,Total bilirubin in the patient with DLT,[1]; [5],1.0 mg/dL
same,Maximum tolerated dose (MTD),[1]; intravenous 2-h infusion on days 1 and 15 of 28-day cycles,450 mg
same,"Blood creatinine increased, all grades, patients",[2]; 350 mg (n = 7),1 n
same,"Decreased appetite, all grades, patients",[2]; 350 mg (n = 7),5 n
same,"Decreased appetite, grade 3, patients",[2]; 350 mg (n = 7),1 n
same,"Epistaxis, all grades, patients",[2]; 350 mg (n = 7),1 n
same,"Fatigue, all grades, patients",[2]; 350 mg (n = 7),1 n
same,"Febrile neutropenia, all grades, patients",[2]; 350 mg (n = 7),5 n
same,"Febrile neutropenia, grade 3, patients",[2]; 350 mg (n = 7),5 n
same,"Hyperuricemia, all grades, patients",[2]; 350 mg (n = 7),3 n
same,"Hypoalbuminemia, all grades, patients",[2]; 350 mg (n = 7),2 n
same,"Hypokalemia, all grades, patients",[2]; 350 mg (n = 7),3 n
same,"Hypokalemia, grade 3, patients",[2]; 350 mg (n = 7),1 n
same,"Infection, all grades, patients",[2]; 350 mg (n = 7),2 n
same,"Infection, grade 3, patients",[2]; 350 mg (n = 7),2 n
same,"Nausea, all grades, patients",[2]; 350 mg (n = 7),1 n
same,"Neutropenia, all grades, patients",[2]; 350 mg (n = 7),1 n
same,"Neutropenia, grade 4, patients",[2]; 350 mg (n = 7),1 n
same,"Pyrexia, all grades, patients",[2]; 350 mg (n = 7),2 n
same,"Sepsis, all grades, patients",[2]; 350 mg (n = 7),2 n
same,"Sepsis, grade 3, patients",[2]; 350 mg (n = 7),2 n
same,"Stomatitis, all grades, patients",[2]; 350 mg (n = 7),2 n
same,"Vomiting, all grades, patients",[2]; 350 mg (n = 7),1 n
same,Patients reporting grade 4 AE,"[2]; 350 mg cohort 1, neutropenia and thrombocytopenia",one of seven patients
same,"Blood creatinine increased, all grades, patients",[2]; 400 mg (n = 4),2 n
same,"Decreased appetite, all grades, patients",[2]; 400 mg (n = 4),1 n
same,"Epistaxis, all grades, patients",[2]; 400 mg (n = 4),2 n
same,"Fatigue, all grades, patients",[2]; 400 mg (n = 4),3 n
same,"Febrile neutropenia, all grades, patients",[2]; 400 mg (n = 4),3 n
same,"Febrile neutropenia, grade 3, patients",[2]; 400 mg (n = 4),3 n
same,"Nausea, all grades, patients",[2]; 400 mg (n = 4),2 n
same,"Neutropenia, all grades, patients",[2]; 400 mg (n = 4),1 n
same,"Neutropenia, grade 4, patients",[2]; 400 mg (n = 4),1 n
same,"Rash, all grades, patients",[2]; 400 mg (n = 4),4 n
same,"Sepsis, all grades, patients",[2]; 400 mg (n = 4),1 n
same,"Sepsis, grade 3, patients",[2]; 400 mg (n = 4),1 n
same,"Stomatitis, all grades, patients",[2]; 400 mg (n = 4),1 n
same,"Vomiting, all grades, patients",[2]; 400 mg (n = 4),1 n
same,Patients reporting grade 4 AE,"[2]; 400 mg cohort 2, neutropenia and thrombocytopenia",two of four patients
same,"Decreased appetite, all grades, patients",[2]; 450 mg (n = 8),2 n
same,"Decreased appetite, grade 3, patients",[2]; 450 mg (n = 8),2 n
same,"Epistaxis, all grades, patients",[2]; 450 mg (n = 8),2 n
same,"Fatigue, all grades, patients",[2]; 450 mg (n = 8),1 n
same,"Febrile neutropenia, all grades, patients",[2]; 450 mg (n = 8),7 n
same,"Febrile neutropenia, grade 3, patients",[2]; 450 mg (n = 8),6 n
same,"Hypoalbuminemia, all grades, patients",[2]; 450 mg (n = 8),1 n
same,"Hypokalemia, all grades, patients",[2]; 450 mg (n = 8),2 n
same,"Hypokalemia, grade 4, patients",[2]; 450 mg (n = 8),1 n
same,"Infection, all grades, patients",[2]; 450 mg (n = 8),1 n
same,"Nausea, all grades, patients",[2]; 450 mg (n = 8),4 n
same,"Neutropenia, all grades, patients",[2]; 450 mg (n = 8),1 n
same,"Neutropenia, grade 4, patients",[2]; 450 mg (n = 8),1 n
same,"Pyrexia, all grades, patients",[2]; 450 mg (n = 8),2 n
same,"Rash, all grades, patients",[2]; 450 mg (n = 8),3 n
same,"Sepsis, all grades, patients",[2]; 450 mg (n = 8),2 n
same,"Sepsis, grade 3, patients",[2]; 450 mg (n = 8),2 n
same,"Stomatitis, all grades, patients",[2]; 450 mg (n = 8),2 n
same,"Vomiting, all grades, patients",[2]; 450 mg (n = 8),2 n
same,Patients reporting grade 4 AE,"[2]; 450 mg cohort 3, neutropenia, hypokalemia and abnormal liver function test",three of eight patients
same,"Blood creatinine increased, all grades, patients",[2]; Total (N = 19),3 n
same,"Decreased appetite, all grades, patients",[2]; Total (N = 19),8 n
same,"Decreased appetite, grade 3, patients",[2]; Total (N = 19),3 n
same,"Epistaxis, all grades, patients",[2]; Total (N = 19),5 n
same,"Fatigue, all grades, patients",[2]; Total (N = 19),5 n
same,"Febrile neutropenia, all grades, patients",[2]; Total (N = 19),15 n
same,"Febrile neutropenia, grade 3, patients",[2]; Total (N = 19),14 n
same,"Hyperuricemia, all grades, patients",[2]; Total (N = 19),3 n
same,"Hypoalbuminemia, all grades, patients",[2]; Total (N = 19),3 n
same,"Hypokalemia, all grades, patients",[2]; Total (N = 19),5 n
same,"Hypokalemia, grade 3, patients",[2]; Total (N = 19),1 n
same,"Hypokalemia, grade 4, patients",[2]; Total (N = 19),1 n
same,"Infection, all grades, patients",[2]; Total (N = 19),3 n
same,"Infection, grade 3, patients",[2]; Total (N = 19),2 n
same,"Nausea, all grades, patients",[2]; Total (N = 19),7 n
same,"Neutropenia, all grades, patients",[2]; Total (N = 19),3 n
same,"Neutropenia, grade 4, patients",[2]; Total (N = 19),3 n
same,"Pyrexia, all grades, patients",[2]; Total (N = 19),4 n
same,"Rash, all grades, patients",[2]; Total (N = 19),7 n
same,"Sepsis, all grades, patients",[2]; Total (N = 19),5 n
same,"Sepsis, grade 3, patients",[2]; Total (N = 19),5 n
same,"Stomatitis, all grades, patients",[2]; Total (N = 19),5 n
same,"Vomiting, all grades, patients",[2]; Total (N = 19),4 n
same,"Decreased appetite, frequency",[2]; [6],42.1%
same,"Epistaxis, frequency",[2]; [6],26.3%
same,"Fatigue, frequency",[2]; [6],26.3%
same,"Febrile neutropenia, frequency",[2]; [6],78.9%
same,"Hypokalemia, frequency",[2]; [6],26.3%
same,"Nausea, frequency",[2]; [6],36.8%
same,"Pyrexia, frequency",[2]; [6],21.1%
same,"Rash, frequency",[2]; [6],36.8%
same,"Sepsis, frequency",[2]; [6],26.3%
same,"Stomatitis, frequency",[2]; [6],26.3%
same,"Vomiting, frequency",[2]; [6],21.1%
same,Patients reporting CTCAE of grade ≥3,[2]; [7],94.7%
same,Patients reporting at least one AE irrespective of cause,[2]; [7],19 patients
same,Patients reporting at least one drug-related AE,[2]; [7],19 patients
same,DLT reported in White patients,[3]; 400 mg,mucosal inflammation
same,DLT reported in White patients,[3]; 450 mg,pyrexia
same,MTD in White patients,"[3]; volasertib monotherapy, phase I",450 mg
same,Patients with >60 ms QTcF increase at end of infusion versus prior to infusion,[4]; 450 mg cohort 3 only,two patients
same,QTcF intervals >500 ms,[4]; all cohorts,No QTcF intervals >500 ms were reported
same,Time of maximum increase in mean QTcF interval after start of infusion,[4]; all dose cohorts,2 h
same,Clinically relevant abnormalities in cardiologic assessment,"[4]; any cohort, during treatment",No patients in any cohort developed clinically relevant abnormalities
same,Time by which mean QTcF returned to near baseline,"[4]; post-dosing, all dose cohorts",≤ 24 h
same,Mean plasma concentration relative to maximum plasma concentration,Plasma pharmacokinetics; 24 h after administration,< 10%
same,Dose dependence of exposure,Plasma pharmacokinetics; dose range 350–450 mg,increased dose‐proportionally
same,Vd,"Plasma pharmacokinetics; human, plasma, intravenous",3540 to 4720 L
same,clearance,"Plasma pharmacokinetics; human, plasma, intravenous",606 to 669 mL/min
same,half-life,"Plasma pharmacokinetics; human, plasma, intravenous",108 to 130 h
same,AUC(0-inf),Plasma pharmacokinetics; [8],8720 ng·h/mL
same,AUC(0-t),Plasma pharmacokinetics; [8],7810 ng·h/mL
same,Cmax,Plasma pharmacokinetics; [8],756 ng/mL
same,Tmax,Plasma pharmacokinetics; [8],1.97 h
same,clearance,Plasma pharmacokinetics; [8],669 mL/min
same,half-life,Plasma pharmacokinetics; [8],117 h
same,AUC(0-inf),Plasma pharmacokinetics; [9],10400 ng·h/mL
same,AUC(0-t),Plasma pharmacokinetics; [9],9340 ng·h/mL
same,Cmax,Plasma pharmacokinetics; [9],762 ng/mL
same,Tmax,Plasma pharmacokinetics; [9],1.05 h
same,clearance,Plasma pharmacokinetics; [9],643 mL/min
same,half-life,Plasma pharmacokinetics; [9],130 h
same,AUC(0-inf),Plasma pharmacokinetics; [10],12400 ng·h/mL
same,AUC(0-t),Plasma pharmacokinetics; [10],11400 ng·h/mL
same,Cmax,Plasma pharmacokinetics; [10],1060 ng/mL
same,Tmax,Plasma pharmacokinetics; [10],1.53 h
same,clearance,Plasma pharmacokinetics; [10],606 mL/min
same,half-life,Plasma pharmacokinetics; [10],108 h
same,"AUC0–∞,norm (dose normalized), gMean (gCV%)","Plasma pharmacokinetics; plasma, after first infusion of volasertib 350 mg (n = 7)",24.9 (27.8) ng·h/mL/mg
same,"AUC0–∞,norm (dose normalized), gMean (gCV%)","Plasma pharmacokinetics; plasma, after first infusion of volasertib 400 mg (n = 4)",25.9 (54.7) ng·h/mL/mg
same,"AUC0–∞,norm (dose normalized), gMean (gCV%)","Plasma pharmacokinetics; plasma, after first infusion of volasertib 450 mg (n = 8)",27.5 (22.8) ng·h/mL/mg
